Test results from ChEMBL document CHEMBL1133628, “Nonnucleoside human cytomegalovirus inhibitors: synthesis and antiviral evaluation of (chlorophenylmethyl)benzothiadiazine dioxide derivatives” (J Med Chem, 2000).

Legend:
[1] = tested on: Human immunodeficiency virus 1; assay: In vitro inhibition of HIV-1(IIIB) cytopathicity in CEM cells.; assay type: functional, organism-based; conditions: Human immunodeficiency virus 1, CCRF-CEM
In short: (§1)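 CEM cells at 4×10^5 cells/mL infected with HIV-1 IIIB or HIV-2 ROD (stocks from MT-4 supernatants) at ~100 CCID50/mL, then immediately mixed with compound dilutions. Giant cell formation scored microscopically after 4 days; EC50 is the concentration inhibiting it by 50%. Triplicate assays.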

[2] = tested on: Human immunodeficiency virus 2; assay: In vitro inhibition of HIV-2(ROD) cytopathicity in CEM cells.; assay type: functional, organism-based; conditions: Human immunodeficiency virus 2, CCRF-CEM; in short: as §1
[3] = tested on: HEL; assay: Inhibition of cell growth in HEL cells.; assay type: functional; conditions: Homo sapiens
In short: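 HEL fibroblasts seeded at 5×10^3 cells/well and left to proliferate 24 h, then given compound dilutions in duplicate. Incubated 3 days at 37 °C, 5% CO2; cells counted with a Coulter counter. CC50 is the concentration reducing cell growth by 50%.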

[4] = tested on: HEL; assay: In vitro alteration in cell morphology in HEL cells.; assay type: functional; conditions: Homo sapiens
In short: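 Normal HEL cells exposed to compounds and examined microscopically; minimum cytotoxic concentration is the lowest giving a detectable change in cell morphology. Duplicate assays.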

[5] = tested on: Human alphaherpesvirus 3; assay: In vitro inhibition of Thymidine Kinase deficient Varicella Zoster Virus (YS/R) plaque formation.; assay type: functional, organism-based
In short: (§2)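 Confluent HEL fibroblasts infected with VZV at 20 PFU; after a 2-h adsorption, residual virus removed and cells incubated in MEM with 2% FCS containing serial 5-fold compound dilutions, in duplicate. Fixed with ethanol after 5 days at 37 °C, 5% CO2, then Giemsa-stained; plaques counted microscopically. IC50 read graphically from plaque number (% of control); mean of two independent experiments.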

[6] = tested on: Human betaherpesvirus 5; assay: In vitro inhibition of HCMV (AD-169) plaque formation.; assay type: functional, organism-based
In short: (§3)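 Confluent HEL fibroblasts infected with HCMV at 100 PFU of cell-free virus; after a 2-h adsorption, residual virus removed and cells incubated in MEM with 2% FCS containing serial 5-fold compound dilutions, in duplicate. Fixed with ethanol after 7 days at 37 °C, 5% CO2, then Giemsa-stained; cytopathic effect scored microscopically. IC50 read graphically from % cytopathicity; mean of two experiments.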

[7] = tested on: Human betaherpesvirus 5; assay: In vitro inhibition of HCMV (Davis) plaque formation.; assay type: functional, organism-based; in short: as §3
[8] = tested on: Human alphaherpesvirus 3; assay: In vitro inhibition of Thymidine Kinase-Varicella Zoster Virus(YS) plaque formation.; assay type: functional, organism-based; in short: as §2
[9] = tested on: Human alphaherpesvirus 3; assay: In vitro inhibition of Thymidine Kinase-Varicella-Zoster Virus(OKA) plaque formation.; assay type: functional, organism-based; conditions: Human alphaherpesvirus 3, oka; in short: as §2
[10] = tested on: Human alphaherpesvirus 3; assay: In vitro inhibition of Thymidine Kinase deficient Varicella Zoster Virus (07/1) plaque formation.; assay type: functional, organism-based; in short: as §2
[11] = tested on: CCRF-CEM; assay: In vitro inhibition of CEM cell proliferation.; assay type: functional; conditions: Homo sapiens
In short: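 CEM cell proliferation measured alongside the HIV assays; CC50 is the concentration reducing CEM cell proliferation by 50%.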

Structure (SMILES) | EC50 [1] [µM] | EC50 [2] [µM] | CC50 [3] [µM] | MCC [4] [µM] | IC50 [5] [µM] | IC50 [6] [µM] | IC50 [7] [µM] | IC50 [8] [µM] | IC50 [9] [µM] | IC50 [10] [µM] | CC50 [11] [µM]
O=C1c2ccccc2N(Cc2ccc(Cl)c(Cl)c2)S(=O)(=O)N1Cc1ccccc1 | > 2 | > 2 | > 200 | 200 | 4.5 | 3.3 | 3.5 | > 50 | > 50 | 27 | 16.4
Nc1nc2c(ncn2COCCO)c(=O)[nH]1 [ACYCLOVIR] |  |  | > 400 | > 150 | 63 |  |  | 4.09 | 4.53 | 41 | 
O=C1c2ccccc2N(Cc2ccc(Cl)cc2)S(=O)(=O)N1Cc1ccccc1 | 6.5 | 8 | > 200 | > 5 | 2.4 | 4 | 3 | 22 | 18 | 11 | 19.7
O=C1c2ccccc2N(Cc2ccccc2)S(=O)(=O)N1Cc1ccccc1Cl | > 250 | > 250 | > 200 | 200 | > 50 | > 50 | > 50 | > 20 | > 50 | > 50 | > 250
O=C1c2ccccc2N(COCc2ccccc2)S(=O)(=O)N1Cc1ccccc1 | > 8 | > 8 | > 122 | 122 | > 12 | 20 |  |  |  | > 12 | 25
O=C1c2ccccc2N(Cc2ccccc2Cl)S(=O)(=O)N1Cc1ccccc1Cl | 15 | > 10 | > 200 | > 20 | 5 | > 50 | 50 | > 50 | > 50 | > 50 | 40.4
O=S1(=O)N=C(OCc2ccccc2)c2ccccc2N1Cc1ccc(Cl)c(Cl)c1 | > 10 | > 10 | > 200 | 200 | > 50 | > 50 | > 50 | > 20 | > 50 | > 50 | 30.5
O=C1c2ccccc2N(Cc2cccc(Cl)c2)S(=O)(=O)N1Cc1ccccc1 | 5.5 | > 10 | > 200 | > 5 |  | > 5 | > 5 | > 50 | > 50 | 30 | 21.3
O=C1c2ccccc2N(Cc2ccccc2)S(=O)(=O)N1Cc1ccccc1 | 25 | ≥ 50 | > 200 | > 50 | 6 | 10 | 10 | 36 | 7.4 | 23 | 108
O=C1c2ccccc2N(Cc2ccccc2Cl)S(=O)(=O)N1COCc1ccccc1 | > 10 | > 10 | > 50 | 200 | 8 | 10 | 10 | > 50 | > 50 | > 50 | 22.2
O=C1c2ccccc2N(COCc2ccccc2)S(=O)(=O)N1COCc1ccccc1 | 25 | 25 | 130 | 200 | 10 | 12 | 12 | > 50 | 14 | > 50 | 27.7
O=C1c2ccccc2N(Cc2ccccc2)S(=O)(=O)N1COCc1ccccc1 | 15 | 20 | > 98 | 49 |  |  |  | > 12 | > 12 | > 12 | 100
O=S1(=O)N=C(OCc2ccccc2)c2ccccc2N1Cc1ccccc1 | > 10 | > 10 | > 200 | 200 | 20 | 7 | 7 | > 50 | > 50 | > 50 | 22.2
C#CCOCN1c2ccccc2C(=O)N(Cc2ccccc2)S1(=O)=O | > 8 | > 8 | > 140 | 140 | 36 |  |  |  |  |  | 23
O=C1c2ccccc2N(Cc2ccccc2Cl)S(=O)(=O)N1Cc1ccccc1 | > 10 | > 10 | 88 | 200 | > 20 | 15 | 12 | > 20 | > 20 | > 20 | 27.9
Nc1ccn(C[C@@H](CO)OCP(=O)(O)O)c(=O)n1 [CIDOFOVIR] |  |  | 317 | > 159 |  | 0.58 | 1.3 |  |  |  | 
O=C1c2ccccc2N(Cc2ccc(Cl)cc2)S(=O)(=O)N1Cc1ccc(Cl)cc1 | > 10 | 7.5 | > 200 | > 50 | 2.4 | 3.2 | 3.2 | 3.8 | 3.6 | 11 | 35.8
O=C(OCOCN1c2ccccc2C(=O)N(Cc2ccccc2)S1(=O)=O)c1ccccc1 | > 40 | > 40 | 37 | 110 | 26 | 29 | > 44 | > 44 | > 44 | > 44 | 100
O=C1c2ccccc2N(Cc2ccccc2)S(=O)(=O)N1Cc1ccc(Cl)cc1 | 5 | > 10 | 121 | 20 | 2.6 | 3 | 3.5 | 8.2 | 2.6 | 10 | 27.8
